The values below come from ChEMBL document CHEMBL4627406, “Amino Acids Bearing Aromatic or Heteroaromatic Substituents as a New Class of Ligands for the Lysosomal Sialic Acid Transporter Sialin” (J Med Chem, 2020).

Calls of active or inactive are those of the source. No cut-off for these calls is given here.

Assay [1] addresses T1, Sialin (Homo sapiens) (UniProt Q9NRA2).
T1 sequence (whole entry): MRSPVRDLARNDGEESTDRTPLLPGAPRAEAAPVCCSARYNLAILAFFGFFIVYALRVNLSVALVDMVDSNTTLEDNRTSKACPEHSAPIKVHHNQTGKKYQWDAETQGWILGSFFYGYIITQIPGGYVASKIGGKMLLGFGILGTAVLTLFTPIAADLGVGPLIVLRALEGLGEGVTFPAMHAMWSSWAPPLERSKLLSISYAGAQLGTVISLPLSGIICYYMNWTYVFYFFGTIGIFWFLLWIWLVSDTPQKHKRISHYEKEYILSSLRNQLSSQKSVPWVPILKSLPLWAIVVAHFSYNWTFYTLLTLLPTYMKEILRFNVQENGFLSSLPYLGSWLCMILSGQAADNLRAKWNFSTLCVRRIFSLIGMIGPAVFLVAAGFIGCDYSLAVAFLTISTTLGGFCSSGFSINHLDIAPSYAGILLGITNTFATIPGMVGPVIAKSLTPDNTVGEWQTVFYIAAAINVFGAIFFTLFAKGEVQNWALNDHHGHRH
Briefly: Inhibition of human recombinant-Sialin expressed in HEK293 cells assessed as reduction in [3H]Neu5Ac uptake at 30 uM incubated for 15 mins by liquid scintillation counting method. The assay is classed as cell-based. In short, it runs like this:
(§1)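 HEK293 cells expressing EGFP-human sialin L22G/L23G (sorting mutant at the plasma membrane), assayed 2 days after lipofection. Uptake of [3H]Neu5Ac (12.5 nM) over 15 min at room temperature in MES-Na+ pH 5.0 with inhibitor added together with tracer. Cells washed twice ice-cold, radioactivity counted by liquid scintillation. Dose-response run in triplicate, two to three independent experiments.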

The target of assay [2] is T1, Sialin (Homo sapiens). Briefly: Inhibition of human recombinant-Sialin expressed in HEK293 cells assessed as reduction in [3H]Neu5Ac uptake at 30 to 300 uM incubated for 15 mins by liquid scintillation counting method. The assay is classed as cell-based. In short, it runs like this:
as §1

Assay [3] concerns the target T1, Sialin (Homo sapiens). Briefly: Inhibition of human recombinant-Sialin expressed in HEK293 cells assessed as reduction in [3H]Neu5Ac transport pre-incubated for 15 mins at pH 5.5 followed by 15 mins wash at pH 7 at room temperature by liquid scintillation counting method relative to control. The assay is classed as cell-based.
Assay [4] deals with T1, Sialin (Homo sapiens). Briefly: Ratio of Km for Neu5Ac to Ic50 for test compound for inhibition of human recombinant-Sialin expressed in HEK293 cells assessed as reduction in [3H]Neu5Ac uptake at 30 to 300 uM incubated for 15 mins by liquid scintillation counting method. The assay is classed as cell-based.
Assay [5] has as its target T1, Sialin (Homo sapiens). Briefly: Non-competitive inhibition of human recombinant-Sialin expressed in HEK293 cells assessed as reduction in Vmax for [3H]Neu5Ac uptake at 10 uM incubated for 15 mins by liquid scintillation counting method relative to control. The assay is classed as cell-based.
The target of assay [6] is Proton-coupled amino acid transporter 1 (Homo sapiens) (UniProt Q7Z2H8). Briefly: Inhibition of human LYAAT1 at 100 uM relative to control.
Proton-coupled amino acid transporter 1 (Homo sapiens), sequence (Q7Z2H8 whole entry): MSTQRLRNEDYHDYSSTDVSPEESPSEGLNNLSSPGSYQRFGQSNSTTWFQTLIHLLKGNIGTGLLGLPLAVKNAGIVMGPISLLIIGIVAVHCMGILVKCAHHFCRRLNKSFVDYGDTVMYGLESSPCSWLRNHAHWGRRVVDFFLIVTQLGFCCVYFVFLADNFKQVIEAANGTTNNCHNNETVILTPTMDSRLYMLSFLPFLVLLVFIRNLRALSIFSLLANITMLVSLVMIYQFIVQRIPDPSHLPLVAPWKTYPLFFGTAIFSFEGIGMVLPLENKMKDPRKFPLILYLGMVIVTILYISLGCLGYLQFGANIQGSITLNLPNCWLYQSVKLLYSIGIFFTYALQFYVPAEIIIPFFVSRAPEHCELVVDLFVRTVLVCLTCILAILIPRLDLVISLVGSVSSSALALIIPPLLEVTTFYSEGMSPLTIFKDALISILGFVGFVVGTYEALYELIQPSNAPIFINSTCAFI
Assay [7] addresses T1, Sialin (Homo sapiens). Briefly: Inhibition of human recombinant-Sialin expressed in HEK293 cells assessed as reduction in [3H]Neu5Ac uptake at 100 uM incubated for 15 mins by liquid scintillation counting method. In kind it is cell-based. In short, it runs like this:
as §1

Assay [8] has as its system HEK293. Briefly: Substrate activity at EGFP-fused human Sialin L22G/L23G mutant expressed in HEK293 cells in acidic medium using tritiated compound at 2 to 100 uM by liquid scintillation counting method. The assay is classed as cell-based. In short, it runs like this:
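[3H]-labelled test ligand uptake measured in HEK293 cells expressing EGFP-sialin L22G/L23G versus mock (EGFP) cells, as for Neu5Ac uptake, using 2 μM tracer. For comparison, [3H]Neu5Ac was measured at 100 μM. Acidic MES pH 5.0 medium, liquid scintillation counting.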

Assay [9] addresses T1, Sialin (Homo sapiens). Briefly: Inhibition of human recombinant-Sialin expressed in HEK293 cells assessed as reduction in [3H]Neu5Ac transport at 120 uM pre-incubated for 15 mins at pH 5.5 followed by 15 or 30 mins wash at pH 7 at room temperature by liquid scintillation counting method relative to control. In kind it is cell-based.
Assay [10] deals with T2, Cystinosin (Homo sapiens) (UniProt O60931).
T2 sequence (whole entry): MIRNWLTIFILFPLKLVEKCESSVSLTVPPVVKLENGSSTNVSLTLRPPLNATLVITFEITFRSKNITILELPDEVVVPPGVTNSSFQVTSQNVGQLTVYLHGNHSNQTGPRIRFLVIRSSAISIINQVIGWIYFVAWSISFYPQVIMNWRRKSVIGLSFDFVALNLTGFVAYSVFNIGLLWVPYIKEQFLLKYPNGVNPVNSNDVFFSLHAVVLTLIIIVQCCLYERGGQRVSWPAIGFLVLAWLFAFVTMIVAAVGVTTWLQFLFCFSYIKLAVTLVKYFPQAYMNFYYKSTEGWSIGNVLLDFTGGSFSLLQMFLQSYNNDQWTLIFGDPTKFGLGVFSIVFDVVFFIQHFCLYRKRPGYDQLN
Briefly: Inhibition of human cystinosin at 100 uM relative to control. In short, it runs like this: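 Human cystinosin and rat LYAAT1 expressed at the plasma membrane of HEK293 cells, assayed one day after lipofection in MES-Na+ pH 5.0. Substrates were [14C]cystine (20 μM) for cystinosin and [3H]proline (100 μM) for LYAAT1. Test agent present during uptake, run in parallel with sialin. Triplicate measurements, three independent experiments.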

The subject of assay [11] is HEK293. Briefly: Substrate activity mRFP-tagged human recombinant-Sialin L22G/L23G mutant expressed in HEK293 cells assessed as induction of cytosolic acidification by measuring E2GFP fluorescence at 10 mM at pH 5.5. In kind it is cell-based. The method in brief:
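HEK293 cells co-expressing the ratiometric pH probe E2GFP and mRFP-tagged human sialin L22G/L23G. Cytosolic acidification from sialin-mediated H+ co-transport was read by E2GFP fluorescence after application at pH 5.5 of Neu5Ac (10 mM) or test ligand (30 μM).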

Assay [12] concerns the target T1, Sialin (Homo sapiens). Briefly: Trans-stimulation of human recombinant-Sialin expressed in HEK293 cells assessed as [3H]Neu5Ac transport at 5 mM pre-incubated for 15 mins at pH 5.5 followed by 15 or 30 mins wash at pH 7 at room temperature by liquid scintillation counting method. The assay is classed as cell-based.

Regarding `COc1ccc(CSC[C@H](NC(=O)OCC2c3ccccc3-c3ccccc32)C(=O)O)cc1`, in assay [1], the inhibition entry was “Active”.
On to `CC(C)(C)OC(=O)NCc1ccc(C[C@@H](NC(=O)OCC2c3ccccc3-c3ccccc32)C(=O)O)cc1`, for which the inhibition entry in assay [2] is “Active”.
Regarding `CC(C)(C)Oc1ccc(C[C@H](NC(=O)OCC2c3ccccc3-c3ccccc32)C(=O)O)cc1`, in [1], the inhibition entry is “Active”.
As for `O=C(NCCCC[C@H](NC(=O)OCC1c2ccccc2-c2ccccc21)C(=O)O)OCc1ccccc1`, the inhibition entry in assay [2] is “Active”.
Consider `COC(=O)CC[C@H](NC(=O)OCC1c2ccccc2-c2ccccc21)C(=O)O`, for which the inhibition result in [2] is “Dose-dependent effect”. In addition, the inhibition result in assay [1] was “Active”.
Regarding `CN(C)c1ccc2c(CC(=O)N[C@@H](CCCCNC(=O)OCc3ccccc3)C(=O)O)cc(=O)oc2c1`, the inhibition result in assay [1] is “Active”.
For `O=C(N[C@@H](CSCc1cc(=O)oc2cc(O)c(Cl)cc12)C(=O)O)OCC1c2ccccc2-c2ccccc21`, the inhibition entry in assay [2] was “Dose-dependent effect”. The inhibition result in assay [1] is “Active”.
`CC(C)C[C@H](NC(=O)N1CCCCCC1)C(=O)N[C@H](Cc1cn(C)c2ccccc12)C(=O)N[C@H](Cc1ccccn1)C(=O)O`: the inhibition result in assay [3] was “inactive”. Moreover, the Ratio in [4] was determined as 50.
Regarding `O=C(N[C@@H](CSCc1ccccc1)C(=O)O)OCC1c2ccccc2-c2ccccc21`, the inhibition result in assay [1] was “inactive”.
As to `O=C(Cc1cc(=O)oc2c3c4c(cc12)CCCN4CCC3)N[C@@H](CCCCNC(=O)OCc1ccccc1)C(=O)O`, the inhibition entry in assay [1] is “Active”.
Still for that read-out and setting: the same measure for `O=C(OCc1cc(=O)oc2cc(O)ccc12)OCC1c2ccccc2-c2ccccc21`: “inactive”.
Regarding `Cc1cc(C)cc(C(=O)N(C)[C@H](Cc2ccc(-c3ccccc3)cc2)C(=O)N[C@@H](Cc2c[nH]c3ccccc23)C(=O)O)c1`, the inhibition entry in assay [2] is “Active”.
Turning to `CC[C@H](C)[C@H](NC(=O)OCC1c2ccccc2-c2ccccc21)C(=O)O`, in [1], the inhibition result was “Active”.
On to `CC(C)C[C@H](NC(=O)OCC1c2ccccc2-c2ccccc21)C(=O)O`, for which the inhibition in assay [5] is 56%; in [7], 100%; in assay [2] it was “Dose-dependent effect”; in [9], 55%. Besides, the inhibition result in [6], in [1] and in [10] was “Active” each time. Besides, the outcome in [8] was inactive.
In the case of `CC(C)(C)SC[C@H](NC(=O)OCC1c2ccccc2-c2ccccc21)C(=O)O`, the inhibition result in assay [1] is “Active”.
Consider `CN(Cc1cnc2nc(N)nc(N)c2n1)c1ccc(C(=O)N[C@@H](CCC(=O)O)C(=O)O)cc1`, for which, in assay [2], the inhibition entry was “Active”.
Same read-out and setting: the same measure for `O=C(O)CN(CC(=O)O)c1ccccc1OCCOc1ccccc1N(CC(=O)O)CC(=O)O`: “Active”.
As to `O=C(N[C@@H](Cc1ccccc1)C(=O)O)OCC1c2ccccc2-c2ccccc21`, the inhibition entry in assay [1] was “Active”.
Take `O=C(O)[C@@H]1OCCOCCO[C@@H](C(=O)O)[C@H](C(=O)O)OCCOCCO[C@H]1C(=O)O`: the inhibition result in assay [2] is “Active”.
In the case of `O=C(NCCCC[C@H](NC(=O)OCc1cc(=O)oc2cc(O)ccc12)C(=O)O)OCc1ccccc1`, in assay [1], the inhibition entry was “Active”.
In the case of `O=C(NCCCC[C@H](NC(=O)OCC1c2ccccc2-c2ccccc21)C(=O)O)OCC1c2ccccc2-c2ccccc21`, the inhibition entry in assay [1] is “inactive”.
Same read-out and setting: the same measure for `CN(C)c1ccc2c(CC(=O)NCCCC[C@H](NC(=O)OCC3c4ccccc4-c4ccccc43)C(=O)O)cc(=O)oc2c1`: “Active”.
Same read-out and setting: as for `O=C(N[C@@H](CS)C(=O)O)OCC1c2ccccc2-c2ccccc21`, the entry is “Active”.
Regarding `COc1ccc2c(CSC[C@H](NC(=O)OCC3c4ccccc4-c4ccccc43)C(=O)O)cc(=O)oc2c1`, the inhibition result in assay [2] is “Dose-dependent effect”. For the same compound, in assay [1], the inhibition entry was “Active”.
Turning to `CCN(CC)c1ccc2c(CC(=O)N[C@@H](CCCCNC(=O)OCc3ccccc3)C(=O)O)cc(=O)oc2c1`, the inhibition entry in assay [1] was “Active”.
Same read-out and setting: as for `CC(C)CC(NC(=O)OCC1c2ccccc2-c2ccccc21)C(=O)O` (stereo unspecified), the entry is “Active”; as for `O=C(NCCCC[C@H](NC(=O)c1cc(=O)[nH]c2ccccc12)C(=O)O)OCc1ccccc1`, “inactive”; as for `CC(C)(C)OC(=O)C[C@H](NC(=O)OCC1c2ccccc2-c2ccccc21)C(=O)O`, “Active”.
`CC(=O)N[C@H]1[C@H]([C@H](O)[C@H](O)CO)OC(O)(C(=O)O)C[C@@H]1O` (stereo partly specified): the result in assay [11] and in assay [8] was Active. In addition, in assay [2], the inhibition entry was “Active”. Further, in assay [12], the Activity amounted to 130%.
With `O=C(O)[C@@H]1CCCN1C(=O)OCC1c2ccccc2-c2ccccc21`, the inhibition entry in assay [1] was “inactive”.
Same read-out and setting: as for `O=C(Cc1cc(=O)oc2cc(O)ccc12)N[C@@H](CCCCNC(=O)OCc1ccccc1)C(=O)O`, the entry is “Active”.
`O=C(O)CN(CC(=O)O)Cc1cc2c(cc1O)Oc1cc(O)c(CN(CC(=O)O)CC(=O)O)cc1C21OC(=O)c2ccccc21`: the inhibition result in assay [2] was “Active”.

What is called inhibition is the share of the control response that was lost under treatment.
